Reference: ChEMBL document CHEMBL4152262, “Design, synthesis and evaluation of novel multi-target-directed ligands for treatment of Alzheimer's disease based on coumarin and lipoic acid scaffolds” (Eur J Med Chem, 2018)

What was measured:
PC-12 [1] = assay: Neuroprotection against H2O2-induced cell death in rat PC12 cells assessed as cell viability at 0.1 uM preincubated for 3 hrs followed by H2O2 stimulation measured after 2 hrs by MTT assay (reference value: 25.2 to 41.8%); type: functional; conditions: read-out: Activity
PC-12 [2] = assay: Neuroprotection against H2O2-induced cell death in rat PC12 cells assessed as cell viability at 1 uM preincubated for 3 hrs followed by H2O2 stimulation measured after 2 hrs by MTT assay (reference value: 25.2 to 41.8%); type: functional; conditions: read-out: Activity
PC-12 [3] = assay: Neuroprotection against H2O2-induced cell death in rat PC12 cells assessed as cell viability at 5 uM preincubated for 3 hrs followed by H2O2 stimulation measured after 2 hrs by MTT assay (reference value: 25.2 to 41.8%); type: functional; conditions: read-out: Activity
PC-12 [4] = assay: Neuroprotection against H2O2-induced cell death in rat PC12 cells assessed as cell viability at 10 uM preincubated for 3 hrs followed by H2O2 stimulation measured after 2 hrs by MTT assay (reference value: 25.2 to 41.8%); type: functional; conditions: read-out: Activity
PC-12 [5] = assay: Neuroprotection against H2O2-induced cell death in rat PC12 cells assessed as cell viability at 20 uM preincubated for 3 hrs followed by H2O2 stimulation measured after 2 hrs by MTT assay (reference value: 25.2 to 41.8%); type: functional; conditions: read-out: Activity
PC-12 [6] = assay: Neuroprotection against H2O2-induced cell death in rat PC12 cells assessed as cell viability at 50 uM preincubated for 3 hrs followed by H2O2 stimulation measured after 2 hrs by MTT assay (reference value: 25.2 to 41.8%); type: functional; conditions: read-out: Activity
PC-12 [7] = assay: Neuroprotection against H2O2-induced cell death in rat PC12 cells assessed as increase in cell viability preincubated for 3 hrs followed by H2O2 stimulation measured after 2 hrs by MTT assay; type: functional, cell-based
Acetylcholinesterase = Acetylcholinesterase (Electrophorus electricus, UniProt O42275); assay: Inhibition of electric eel AChE using acetylthiocholine iodide as substrate pretreated for 5 mins followed by substrate addition by Ellman's method
Sequence of Acetylcholinesterase (O42275 whole entry): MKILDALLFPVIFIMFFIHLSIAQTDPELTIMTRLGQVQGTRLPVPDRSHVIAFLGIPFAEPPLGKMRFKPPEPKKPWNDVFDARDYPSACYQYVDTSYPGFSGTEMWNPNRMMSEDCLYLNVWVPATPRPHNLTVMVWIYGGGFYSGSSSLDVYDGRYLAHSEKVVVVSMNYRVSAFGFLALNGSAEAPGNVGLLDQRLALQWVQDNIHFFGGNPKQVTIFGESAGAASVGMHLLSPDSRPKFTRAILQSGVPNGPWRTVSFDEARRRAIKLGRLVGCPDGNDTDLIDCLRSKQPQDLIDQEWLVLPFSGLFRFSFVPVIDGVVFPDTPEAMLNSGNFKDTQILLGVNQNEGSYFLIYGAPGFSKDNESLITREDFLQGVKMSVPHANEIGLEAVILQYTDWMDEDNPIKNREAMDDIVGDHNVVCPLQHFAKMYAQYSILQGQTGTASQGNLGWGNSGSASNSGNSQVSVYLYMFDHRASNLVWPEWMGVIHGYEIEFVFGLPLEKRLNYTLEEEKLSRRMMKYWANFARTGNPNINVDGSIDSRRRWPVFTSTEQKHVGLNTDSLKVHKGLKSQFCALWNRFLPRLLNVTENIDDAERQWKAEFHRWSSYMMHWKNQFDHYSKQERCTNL

Cholinesterase = Cholinesterase (Equus caballus, UniProt P81908); assay: Inhibition of equine serum BuChE using butyrylthiocholine iodide as substrate pretreated for 5 mins followed by substrate addition by Ellman's method
Sequence of Cholinesterase (P81908 whole entry): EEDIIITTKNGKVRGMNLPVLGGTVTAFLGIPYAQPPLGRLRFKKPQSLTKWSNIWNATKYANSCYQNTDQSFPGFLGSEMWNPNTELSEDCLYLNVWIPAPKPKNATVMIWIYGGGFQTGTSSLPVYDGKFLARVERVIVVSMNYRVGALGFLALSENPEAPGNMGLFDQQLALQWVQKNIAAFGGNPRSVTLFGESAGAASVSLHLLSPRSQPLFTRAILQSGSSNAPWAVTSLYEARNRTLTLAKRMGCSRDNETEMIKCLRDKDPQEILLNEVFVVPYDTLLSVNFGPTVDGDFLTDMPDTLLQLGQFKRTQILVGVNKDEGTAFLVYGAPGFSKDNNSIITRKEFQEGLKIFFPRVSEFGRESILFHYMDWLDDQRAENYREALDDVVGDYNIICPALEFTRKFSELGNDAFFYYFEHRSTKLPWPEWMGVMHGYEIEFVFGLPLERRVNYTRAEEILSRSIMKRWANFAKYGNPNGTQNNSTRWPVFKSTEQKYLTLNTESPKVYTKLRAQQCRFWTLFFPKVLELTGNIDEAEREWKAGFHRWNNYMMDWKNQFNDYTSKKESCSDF
Procedure, shortened: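 Ellman assay with horse serum BuChE (5 IU/mL) in 0.1 M phosphate buffer pH 8.0 with DTNB. Compound was preincubated with enzyme 5 min, then butyrylthiocholine iodide was added. Absorbance read at 412 nm. IC50 from a log concentration vs % inhibition curve; triplicate runs.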

[8] = Inhibition of soybean 15-LOX assessed as reduction in conversion of linoleic acid to 13-hydroperoxylinoleic acid by spectrophotometric method; design: species or system Glycine max
Procedure, shortened: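 Soybean lipoxygenase type 1-B (final 167 U/mL) with compound (DMSO stock diluted in 0.1 M phosphate buffer pH 8) and linoleic acid (134 mM in ethanol) at room temperature. Formation of 13-hydroperoxylinoleic acid followed spectrophotometrically at 234 nm.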

[9] = target: Amyloid-beta precursor protein (Homo sapiens) (UniProt P05067); assay: Inhibition of amyloid beta (1 to 42) (unknown origin) self-induced aggregation at 100 uM incubated for 48 hrs by thioflavin-T fluorescence assay relative to control
Sequence of Amyloid-beta precursor protein (Homo sapiens) (P05067 whole entry): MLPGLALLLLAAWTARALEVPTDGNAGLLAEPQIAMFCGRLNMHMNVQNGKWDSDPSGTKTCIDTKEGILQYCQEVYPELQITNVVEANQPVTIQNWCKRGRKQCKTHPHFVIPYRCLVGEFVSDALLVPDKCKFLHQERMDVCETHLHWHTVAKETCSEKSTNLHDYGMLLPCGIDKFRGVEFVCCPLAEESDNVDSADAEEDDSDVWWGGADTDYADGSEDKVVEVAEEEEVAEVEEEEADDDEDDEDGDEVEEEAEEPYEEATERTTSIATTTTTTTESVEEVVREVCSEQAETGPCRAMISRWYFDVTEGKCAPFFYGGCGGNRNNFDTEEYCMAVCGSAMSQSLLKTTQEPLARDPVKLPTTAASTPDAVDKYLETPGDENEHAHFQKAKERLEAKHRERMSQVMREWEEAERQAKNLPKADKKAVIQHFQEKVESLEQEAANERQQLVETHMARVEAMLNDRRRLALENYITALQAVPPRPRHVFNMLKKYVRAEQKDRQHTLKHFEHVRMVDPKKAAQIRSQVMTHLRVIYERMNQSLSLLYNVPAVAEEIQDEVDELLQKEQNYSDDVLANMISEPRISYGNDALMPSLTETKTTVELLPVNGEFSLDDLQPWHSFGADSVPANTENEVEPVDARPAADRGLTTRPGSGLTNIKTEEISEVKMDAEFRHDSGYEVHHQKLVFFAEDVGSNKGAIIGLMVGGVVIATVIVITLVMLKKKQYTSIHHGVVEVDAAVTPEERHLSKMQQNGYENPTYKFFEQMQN

PC-12 [10] = assay: Inhibition of H2O2-induced ROS generation in rat PC12 cells assessed as intracellular ROS level at 50 uM preincubated for 6 hrs followed by H2O2 addition measured after 18 hrs by DCFH-DA staining based fluorimetric method relative to control; type: functional; design: scale not given: the % may be the effect or the level left
Procedure, shortened: (§1)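 PC12 cells at 1×10^4/well in RPMI with 10% FBS and penicillin/streptomycin, 24 h at 37 °C, 5% CO2. Test samples (1, 5, 10, 50 µM; ≤0.5% DMSO) for 6 h, PBS wash, then H2O2 150 µM for 18 h. Loaded with 10 µM DCFH-DA for 30 min at 37 °C in the dark, washed twice. DCF fluorescence read at ex 485/em 528 nm as % of untreated control. Three independent experiments, mean ± SEM.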

PC-12 [11] = assay: Inhibition of H2O2-induced ROS generation in rat PC12 cells assessed as intracellular ROS level at 10 uM preincubated for 6 hrs followed by H2O2 addition measured after 18 hrs by DCFH-DA staining based fluorimetric method relative to control; type: functional; design: scale not given: the % may be the effect or the level left; procedure, shortened: as §1
PC-12 [12] = assay: Inhibition of H2O2-induced ROS generation in rat PC12 cells assessed as intracellular ROS level at 5 uM preincubated for 6 hrs followed by H2O2 addition measured after 18 hrs by DCFH-DA staining based fluorimetric method relative to control; type: functional; design: scale not given: the % may be the effect or the level left; procedure, shortened: as §1
PC-12 [13] = assay: Inhibition of H2O2-induced ROS generation in rat PC12 cells assessed as intracellular ROS level at 1 uM preincubated for 6 hrs followed by H2O2 addition measured after 18 hrs by DCFH-DA staining based fluorimetric method relative to control; type: functional; design: scale not given: the % may be the effect or the level left; procedure, shortened: as §1

Compound	viability at 0.1 µM (PC-12 [1])	viability at 1 µM (PC-12 [2])	viability at 5 µM (PC-12 [3])	viability at 10 µM (PC-12 [4])	viability at 20 µM (PC-12 [5])	viability at 50 µM (PC-12 [6])	Activity (PC-12 [7])	IC50 (Acetylcholinesterase)	IC50 (Cholinesterase)	IC50 [8]	inhibition [9]	Activity (PC-12 [10])	Activity (PC-12 [11])	Activity (PC-12 [12])	Activity (PC-12 [13])
O=C(CCCCC1CCSS1)NCc1cn(CCCOc2ccc3cc(C(=O)O)c(=O)oc3c2)nn1 (stereo not given)	43.4%	52.1%	57%	59.9%	66.8%	73.5%	Dose-dependent effect	> 100 µM	> 100 µM	> 100 µM					
O=C(CCCCC1CCSS1)NCc1cn(CCCCCOc2ccc3cc(-c4ccc(Cl)c(Cl)c4)c(=O)oc3c2)nn1 (stereo not given)	39.7%	50.6%	54.8%	59.4%	65.5%	66.2%	Dose-dependent effect	> 100 µM	7.8 µM	> 100 µM					
O=C(CCCCC1CCSS1)NCc1cn(CCCOc2ccc3cc(-c4ccc(Cl)cc4)c(=O)oc3c2)nn1 (stereo not given)	40.9%	49.3%	60.6%	67.8%	75.6%	79.4%	Dose-dependent effect	> 100 µM	> 100 µM	> 100 µM					
COc1ccc(-c2cc3ccc(OCCCCn4cc(CNC(=O)CCCCC5CCSS5)nn4)cc3oc2=O)cc1OC (stereo not given)	40.7%	53%	57.2%	64%	68.4%	71.9%	Dose-dependent effect	> 100 µM	> 100 µM	> 100 µM					
O=C(CCCCC1CCSS1)NCc1cn(CCCOc2ccc3ccc(=O)oc3c2)nn1 (stereo not given)	37.8%	37.2%	39.2%	40%	42.2%	43.5%	Dose-dependent effect	66.7 µM	> 100 µM	> 100 µM					
O=C(CCCCC1CCSS1)NCc1cn(CCCCCOc2ccc3ccc(=O)oc3c2)nn1 (stereo not given)	46.3%	57.2%	64.5%	71.3%	78.5%	84.9%	Dose-dependent effect	70.6 µM	> 100 µM	> 100 µM					
COc1ccc(-c2cc3ccc(OCCCn4cc(CNC(=O)CCCCC5CCSS5)nn4)cc3oc2=O)cc1 (stereo not given)	42%	47.4%	52.8%	57.6%	62%	65.7%	Dose-dependent effect	40.2 µM	> 100 µM	> 100 µM					
Cc1cc(=O)oc2cc(OCCCCCn3cc(CNC(=O)CCCCC4CCSS4)nn3)ccc12 (stereo not given)	45.6%	56.5%	61%	66.3%	70.3%	73.7%	Dose-dependent effect	> 100 µM	> 100 µM	> 100 µM					
COc1ccc(-c2cc3ccc(OCCCCCn4cc(CNC(=O)CCCCC5CCSS5)nn4)cc3oc2=O)cc1 (stereo not given)	34.5%	37.1%	41%	45.5%	49%	52.8%	Dose-dependent effect	> 100 µM	> 100 µM	> 100 µM					
O=C(CCCCC1CCSS1)NCc1cn(CCCOc2ccc3cc(-c4ccc(Cl)c(Cl)c4)c(=O)oc3c2)nn1 (stereo not given)	38.1%	42.4%	44.7%	49.6%	51.2%	54.8%	Dose-dependent effect	> 100 µM	73.5 µM	> 100 µM					
CCOC(=O)c1cc2ccc(OCCCn3cc(CNC(=O)CCCCC4CCSS4)nn3)cc2oc1=O (stereo not given)	28%	28.3%	32.4%	36.1%	42.1%	49.2%	Dose-dependent effect	55 µM	> 100 µM	> 100 µM					
O=C(CCCCC1CCSS1)NCc1cn(CCCCCOc2ccc3cc(-c4ccc(Br)cc4)c(=O)oc3c2)nn1 (stereo not given)	41.8%	43.7%	45.7%	48.4%	52.3%	53.6%	Dose-dependent effect	> 100 µM	> 100 µM	> 100 µM					
O=C(CCCCC1CCSS1)NCc1cn(CCCCOc2ccc3cc(-c4ccc(Cl)c(Cl)c4)c(=O)oc3c2)nn1 (stereo not given)	39.6%	49.3%	53.2%	58.9%	62.9%	69.5%	Dose-dependent effect	> 100 µM	10.3 µM	> 100 µM					
O=C(CCCCC1CCSS1)NCc1cn(CCCCOc2ccc3ccc(=O)oc3c2)nn1 (stereo not given)	40.5%	45.9%	52.8%	65.1%	69.8%	75.8%	Dose-dependent effect	65.5 µM	> 100 µM	> 100 µM					
O=C(CCCCC1CCSS1)NCc1cn(CCCCOc2ccc3cc(-c4ccc(Cl)cc4)c(=O)oc3c2)nn1 (stereo not given)	38.8%	46.2%	52%	61.8%	68.4%	74.9%	Dose-dependent effect	> 100 µM	52 µM	> 100 µM					
CO[C@H]1/C=C/O[C@@]2(C)Oc3c(C)c(O)c4c(O)c(c(/C=N/N5CCN(C)CC5)c(O)c4c3C2=O)NC(=O)/C(C)=C\C=C\[C@H](C)[C@H](O)[C@@H](C)[C@@H](O)[C@@H](C)[C@H](OC(C)=O)[C@@H]1C											27.5%				
O=C(O)CCCCC1CCSS1 (stereo not drawn) [LIPOIC ACID, ALPHA]												55.9%	105.72%	110.65%	138.77%
